In ChEMBL document CHEMBL1158588, “Discovery of brain-penetrant, orally bioavailable aminothienopyridazine inhibitors of tau aggregation” (J Med Chem, 2010):
Converted amounts (≈) assume the structure as drawn. The source made the active and inactive calls. The rule behind the calls is not given here.

Columns and labels:
[1] = Inhibition of heparin-induced K18PL tau protein aggregation assessed as thioflavin T binding by fluorescence assay relative to control; conditions: concentration not given here
[2] = Inhibition of K18PL tau protein aggregation by orthogonal sedimentation based SDS-PAGE relative to control; conditions: concentration not given here
[3] = Aqueous solubility in sodium acetate buffer at pH 7.0 by turbidimetric measurements; assay type: physicochemical
Procedure, shortened: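 Compounds were serially diluted 2.5-fold in DMSO, then diluted 100-fold into 100 mM NaOAc pH 7.0 (final 200 µM down to 0.03 µM, 1% DMSO). Plates were agitated for 2.5 h and absorbance was read at 550–700 nm with the DMSO blank subtracted. The solubility limit was taken as the concentration before the one where mean absorbance exceeded 0.03 AU.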

[4] = Inhibition of tau40 protein aggregation by orthogonal sedimentation based SDS-PAGE relative to control; parameters: concentration or dose not given beside the values; conditions: concentration not given here
Plasma [5] = test: Drug level in plasma of B6C3F1 mouse at 5 mg/kg, ip by LC-MS/MS analysis; assay type: ADME, organism-based; parameters: dose 5 mg/kg, route intraperitoneal; conditions: in vivo
Procedure, shortened: (§1)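 Three female B6C3F1 mice per compound were given 5 mg/kg i.p. Brain and plasma were sampled at a single 1 h time point. Brain was homogenized 1:2 w/v in 10 mM ammonium acetate pH 5.7, and plasma was collected in EDTA. Samples were extracted with acetonitrile and quantified by LC-MS/MS MRM against spiked calibration curves. B/P was taken as the brain/plasma ratio.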

Homo sapiens = species on record: Homo sapiens; test: Inhibition of human full length tau40 protein-mediated bovine brain tubulin assembly at 62.5 uM by MT assembly assay
Procedure, shortened: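 Wild-type full-length human tau40 (2N4R, 25 µM) was preincubated with compound at 62.5 µM in RAB pH 6.9 for 120 min at room temperature. Bovine brain tubulin and GTP were then added, giving final concentrations of 30 µM tubulin, 20 µM tau, 50 µM compound and 2 mM GTP. Absorbance at 340 nm was read every minute for 45 min at 37 °C.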

Brain = test: Drug level in brain of B6C3F1 mouse at 5 mg/kg, ip by LC-MS/MS analysis; assay type: ADME, organism-based; parameters: dose 5 mg/kg, route intraperitoneal; conditions: in vivo; procedure, shortened: as §1
HEK293 = test: Cytotoxicity against HEK293 cells up to 100 uM after 72 hrs by alamar blue assay; assay type: cell-based; conditions: human, hek293, 72 h
Procedure, shortened: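 HEK-293 cells were plated at 20,000 per well in DMEM with 10% FCS. After 24 h, half-log compound dilutions starting at 200 µM were added. Cells were cultured for 72 h, and viability was read by Alamar blue fluorescence. CC50 values were fitted from the curves.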

[6] = Ratio of drug level from brain to plasma of B6C3F1 mouse at 5 mg/kg, ip by LC-MS/MS analysis; assay type: ADME, organism-based; parameters: dose 5 mg/kg, route intraperitoneal; procedure, shortened: as §1
[7] = Oral bioavailability in B6C3F1 mouse at 5 mg/kg; assay type: ADME, organism-based; conditions: in vivo
Procedure, shortened: (§2)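 Mice were dosed by oral gavage at 5 mg/kg. […] Bioavailability was obtained by comparing plasma AUC after oral dosing with AUC after 2 mg/kg i.v.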

Plasma [8] = test: Elimination half life in plasma of B6C3F1 mouse at 2 mg/kg, iv; assay type: ADME, organism-based; parameters: dose 2 mg/kg, route intravenous; conditions: in vivo
Procedure, shortened: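 Female B6C3F1 mice received 2 mg/kg i.v., three per time point. Plasma levels were measured by LC-MS/MS with 1/x-weighted calibration, averaging triplicate injections. Half-life was derived from the elimination rate constant, taken as the slope of ln plasma concentration against time over the 4, 8 and 16 h points.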

[9] = Ratio of drug level from brain to plasma of B6C3F1 mouse at 2 mg/kg, iv; assay type: ADME, organism-based; parameters: dose 2 mg/kg, route intravenous; conditions: read-out: BPR
Procedure, shortened: (§3)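 Female B6C3F1 mice, two months old, given 2 mg/kg i.v., three mice per time point at 0.5, 1, 2, 4, 8 and 16 h. Brain hemispheres were homogenized in 10 mM ammonium acetate pH 5.7, and plasma was taken from EDTA blood. Both were extracted with acetonitrile and measured by LC-MS/MS (MRM) against spiked standard curves at 4–4000 ng/mL.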

[10] = AUC (0.5 to 16 hrs) in plasma of B6C3F1 mouse at 2 mg/kg, iv; assay type: ADME, organism-based; parameters: time upper 16 hr, time lower 0.5 hr, dose 2 mg/kg, route intravenous; procedure, shortened: as §3
[11] = AUC (0.5 to 16 hrs) in brain of B6C3F1 mouse at 2 mg/kg, iv; assay type: ADME, organism-based; parameters: time upper 16 hr, time lower 0.5 hr, dose 2 mg/kg, route intravenous; procedure, shortened: as §3
[12] = AUC (0.5 to 16 hrs) in plasma of B6C3F1 mouse at 5 mg/kg, po; assay type: ADME, organism-based; parameters: time 0.5-16 hr, dose 5 mg/kg, route oral; procedure, shortened: as §2

| Structure (SMILES) | inhibition [1] [%] | inhibition [2] [%] | solubility kinetic [3] [µM] | inhibition [4] [%] | Drug uptake (Plasma [5]) [ng/mL] | inhibition (Homo sapiens) | Drug uptake (Brain) [ng/g] | Activity (HEK293) | BPR [6] | bioavailability [7] [%] | beta t1/2 (Plasma [8]) | Kp [9] | AUC(0-t) [10] [ng·h/mL] | AUC(0-t) [11] [ng·h/mL] | AUC(0-t) [12] [ng·h/mL] |
| --- | --- | --- | --- | --- | --- | --- | --- | --- | --- | --- | --- | --- | --- | --- | --- |
| CC(C)NC(=O)c1nn(-c2ccc(Br)cc2)c(=O)c2c(N)scc12 | 85 | 58 | 13 (≈ 5.29 µg/mL) | 55 | 316 | inactive | 641 | Non-toxic | – | – | – | – | – | – | – |
| CN(C)C(=O)c1nn(-c2ccc(Cl)cc2)c(=O)c2c(N)scc12 | 75 | 69 | 32 (≈ 11.2 µg/mL) | 69 | 30 | inactive | 14 | Non-toxic | – | – | – | – | – | – | – |
| CCNC(=O)c1nn(-c2ccc(Cl)cc2)c(=O)c2c(N)scc12 | 84 | 94 | 32 (≈ 11.2 µg/mL) | 87 | 500 | inactive | 886 | Non-toxic | – | – | – | – | – | – | – |
| CC(C)OC(=O)c1nn(-c2ccc(Cl)cc2)c(=O)c2c(N)scc12 | 79 | 44 | 32 (≈ 11.6 µg/mL) | 61 | 84 | inactive | 436 | Non-toxic | 5.2 | – | – | – | – | – | – |
| CC(C)NC(=O)c1nn(-c2ccc(Cl)cc2)c(=O)c2c(N)scc12 | 83 | 65 | 32 (≈ 11.6 µg/mL) | 45 | 499 | inactive | 1100 | Non-toxic | – | – | – | – | – | – | – |
| CNC(=O)c1nn(-c2ccc(Cl)cc2)c(=O)c2c(N)scc12 | 78 | 68 | 13 (≈ 4.35 µg/mL) | 61 | 70 | inactive | 34 | Non-toxic | – | – | – | – | – | – | – |
| Nc1scc2c(C(=O)NC3CC3)nn(-c3ccc(Cl)cc3)c(=O)c12 | 83 | 69 | 32 (≈ 11.5 µg/mL) | 58 | 823 | inactive | 1299 | Non-toxic | – | 70 | >= 2.5 hr | 1.58 | 297 | 469 | 526 |
| Nc1scc2c(C(=O)O)nn(-c3ccc(Cl)cc3)c(=O)c12 | 84 | 79 | > 200 | 62 | 5230 | inactive | 121 | Non-toxic | – | – | – | – | – | – | – |
| CCN(C)C(=O)c1nn(-c2ccc(Cl)cc2)c(=O)c2c(N)scc12 | 75 | 62 | 80 (≈ 29 µg/mL) | 58 | 138 | inactive | 122 | Non-toxic | – | – | – | – | – | – | – |
| CCOC(=O)c1nn(-c2ccc(Cl)cc2)c(=O)c2c(N)scc12 | 71 | 70 | 13 (≈ 4.55 µg/mL) | 48 | 20 | inactive | 67 | Non-toxic | – | – | – | – | – | – | – |
